Experimental data: paper PMC8643159 (Drug Design, Development and Therapy, 2021)
Where two headings read alike, the source gives them in different places.

Legend:
CYP3A4 = settings: cited from earlier work
CYP2C8 = settings: cited from earlier work
[1] = cited from earlier work
[2] = assay type: in vivo; settings: beagle dogs
[3] = Stability of ripretinib in beagle dog plasma under four conditions; assay type: in vitro ADME; settings: room temperature, autosampler, freeze-thaw, frozen storage; 2.5, 100, 750 ng/mL
Summary of the method: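 Dog plasma spiked with test compound at 2.5, 100 and 750 ng/mL, six replicates per level. Stability checked at room temperature, in frozen storage, through freeze-thaw, and as processed extracts in the autosampler. Samples taken with avapritinib IS through 1 mol/L NaOH and ethyl acetate extraction, dried under nitrogen, reconstituted in mobile phase; quantified by UPLC-MS/MS (C18, 0.1% formic acid/acetonitrile gradient).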

[4] = oral administration of 150 mg of ripretinib
[5] = single dose of ripretinib 150 mg, patients
[6] = combined with itraconazole vs ripretinib alone
[7] = combined with voriconazole vs ripretinib alone

For `CCC(C)n1ncn(-c2ccc(N3CCN(c4ccc(OCC5COC(Cn6cncn6)(c6ccc(Cl)cc6Cl)O5)cc4)CC3)cc2)c1=O` (centres unmarked) [Itraconazole], the “inhibition of CYP3A4” value (CYP3A4) is listed as “strong inhibitor”.
In the case of `CCn1c(=O)c(-c2cc(NC(=O)Nc3ccccc3)c(F)cc2Br)cc2cnc(N)cc21` [DP-5439], the “inhibition of CYP2C8” value (CYP2C8) is given as “could inhibit”.
In the case of `CCn1c(=O)c(-c2cc(NC(=O)Nc3ccccc3)c(F)cc2Br)cc2cnc(NC)cc21` [Ripretinib], the “inhibition of CYP2C8” value (CYP2C8) is given as “could inhibit”, the “median time to reach Cmax” value [1, 4] is given as 4 h and the “time to reach a steady state” value [1, 4] is given as 14 days. The “mean AUC0-12h” value [1, 5] was 3773 ng·h/mL, the “mean AUC0-24h” value [1, 5] was 6634 ng·h/mL and the “mean Cmax” value [1, 5] was 502 ng/mL. For the same compound, the “increase of AUC0→t of ripretinib” value [2, 6] was 36.35%, the “increase of Cmax of ripretinib” value [2, 6] was 38.35% and the “increase of AUC0→t of ripretinib” value [2, 7] was 25.52%. For the same compound, the “increase of Cmax of ripretinib” value [2, 7] was 27.44% and the “stability in plasma under four conditions” value [3] was “good stability”.
In the case of `C[C@@H](c1ncncc1F)[C@](O)(Cn1cncn1)c1ccc(F)cc1F` [voriconazole], the “inhibition of CYP3A4” value (CYP3A4) is given as “moderate inhibitor”.
